Source: PubChem BioAssay AID504513 (The Scripps Research Institute Molecular Screening Center, 2011)
Calls of active or inactive are those of the source.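 How the source made its calls: active means PAFAH2 inhibition at least 50% at 0.2 µM with under 50% on each related off-target enzyme; inactive means the rest, including PAFAH2 hits that also hit off-targets.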

Tests used:
Test in all cases: PAFAH2 inhibition and serine hydrolase selectivity, late-stage follow-up, cell lysate, fluorescence, gel-based ABPP, BW5147 T-cell proteome, powder samples (AID 504513);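 further: 0% = DMSO-only band intensity and 100% = blank gel background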
LYPLA1 = settings: BW5147 mouse T-cell proteome, FP-Rh gel ABPP, stronger effect = higher value
Procedure, shortened: (§1)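 Assay system: murine BW5147 T-cell soluble lysate, PAFAH2 and anti-target serine hydrolases / Quantity: 1 mg/mL soluble protein / Schedule: 30 min compound, 30 min probe at 25 °C / Also added: FP-Rh probe at 2 µM / Controls: DMSO high, gel background low / Signal: in-gel fluorescence of probe-labelled bands, integrated optical density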

[1] = target: Platelet-activating factor acetylhydrolase 2, cytoplasmic (Mus musculus) (UniProt Q8VDG7); settings: FP-Rh gel ABPP, stronger effect = higher value
Platelet-activating factor acetylhydrolase 2, cytoplasmic (Mus musculus), sequence (Q8VDG7 whole entry, looked up): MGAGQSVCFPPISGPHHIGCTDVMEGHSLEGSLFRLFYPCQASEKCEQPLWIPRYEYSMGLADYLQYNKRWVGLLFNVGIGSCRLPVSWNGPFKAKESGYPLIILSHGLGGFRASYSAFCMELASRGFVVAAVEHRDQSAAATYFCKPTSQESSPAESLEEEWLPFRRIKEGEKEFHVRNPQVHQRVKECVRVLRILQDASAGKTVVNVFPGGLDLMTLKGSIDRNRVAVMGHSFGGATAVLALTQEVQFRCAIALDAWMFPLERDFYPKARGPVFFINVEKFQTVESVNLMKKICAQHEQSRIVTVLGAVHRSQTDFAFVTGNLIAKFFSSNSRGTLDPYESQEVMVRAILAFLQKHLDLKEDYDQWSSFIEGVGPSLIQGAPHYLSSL
Procedure, shortened: as §1

APEH = settings: BW5147 mouse T-cell proteome, FP-Rh gel ABPP, stronger effect = higher value
Procedure, shortened: as §1

ESD = settings: BW5147 mouse T-cell proteome, FP-Rh gel ABPP, stronger effect = higher value
Procedure, shortened: as §1

ABHD11 = settings: BW5147 mouse T-cell proteome, FP-Rh gel ABPP, stronger effect = higher value
Procedure, shortened: as §1

| Compound | inhibition (LYPLA1; at 1 µM) | inhibition (LYPLA1; inhibition, at 0.02 µM) [%] | inhibition (LYPLA1; inhibition, at 0.2 µM) [%] | inhibition ([1]; PAFAH2, at 1 µM) | inhibition ([1]; PAFAH2, inhibition, at 0.02 µM) [%] | inhibition ([1]; PAFAH2, inhibition, at 0.2 µM) [%] | inhibition (APEH; at 1 µM) | inhibition (APEH; inhibition, at 0.02 µM) [%] | inhibition (APEH; inhibition, at 0.2 µM) [%] | inhibition (ESD; at 1 µM) | inhibition (ESD; inhibition, at 0.02 µM) [%] | inhibition (ESD; inhibition, at 0.2 µM) [%] | inhibition (ABHD11; at 1 µM) | inhibition (ABHD11; inhibition, at 0.02 µM) [%] | inhibition (ABHD11; inhibition, at 0.2 µM) [%] |
| --- | --- | --- | --- | --- | --- | --- | --- | --- | --- | --- | --- | --- | --- | --- | --- |
| CN(C(=O)n1ccnn1)c1ccccc1 | 0% (inactive) | 0 | 0 | 0% (inactive) | 0 | 0 | 0% (inactive) | 0 | 0 | 0% (inactive) | 0 | 0 | 100% (inactive) | 0 | 0 |
| O=C(N(c1ccccc1)c1ccccc1)n1ccnn1 | 0% (inactive) | 0 | 0 | 0% (inactive) | 0 | 0 | 0% (inactive) | 0 | 0 | 0% (inactive) | 0 | 0 | 100% | 0 | 50 |
| CN(C)C(=O)n1ccnn1 | 0% (inactive) | 0 | 0 | 0% (inactive) | 0 | 0 | 0% (inactive) | 0 | 0 | 0% (inactive) | 0 | 0 | 0% (inactive) | 0 | 0 |
| CN1CCN(C(=O)n2ccnn2)CC1 | 0% (inactive) | 0 | 0 | 0% (inactive) | 0 | 0 | 0% (inactive) | 0 | 0 | 0% (inactive) | 0 | 0 | 50% (inactive) | 0 | 0 |
| O=C(N1CCOCC1)n1ccnn1 | 0% (inactive) | 0 | 0 | 100% (inactive) | 0 | 0 | 0% (inactive) | 0 | 0 | 0% (inactive) | 0 | 0 | 100% | 0 | 50 |
| O=C(n1ccnn1)n1c2ccccc2c2ccccc21 | 0% (inactive) | 0 | 0 | 0% (inactive) | 0 | 0 | 0% (inactive) | 0 | 0 | 0% (inactive) | 0 | 0 | 0% (inactive) | 0 | 0 |
| CCN(CC)C(=O)n1ccnn1 | 0% (inactive) | 0 | 0 | 0% (inactive) | 0 | 0 | 0% (inactive) | 0 | 0 | 0% (inactive) | 0 | 0 | 0% (inactive) | 0 | 0 |
| C=CCN(CC=C)C(=O)n1ccnn1 | 0% (inactive) | 0 | 0 | 0% (inactive) | 0 | 0 | 0% (inactive) | 0 | 0 | 0% (inactive) | 0 | 0 | 100% (inactive) | 0 | 0 |

The next lines start with the values.

| inhibition (LYPLA1; at 1 µM) | inhibition (LYPLA1; inhibition, at 0.02 µM) [%] | inhibition (LYPLA1; inhibition, at 0.2 µM) [%] | inhibition ([1]; PAFAH2, at 1 µM) | inhibition ([1]; PAFAH2, inhibition, at 0.02 µM) [%] | inhibition ([1]; PAFAH2, inhibition, at 0.2 µM) [%] | inhibition (APEH; at 1 µM) | inhibition (APEH; inhibition, at 0.02 µM) [%] | inhibition (APEH; inhibition, at 0.2 µM) [%] | inhibition (ESD; at 1 µM) | inhibition (ESD; inhibition, at 0.02 µM) [%] | inhibition (ESD; inhibition, at 0.2 µM) [%] | inhibition (ABHD11; at 1 µM) | inhibition (ABHD11; inhibition, at 0.02 µM) [%] | inhibition (ABHD11; inhibition, at 0.2 µM) [%] | Compound |
| --- | --- | --- | --- | --- | --- | --- | --- | --- | --- | --- | --- | --- | --- | --- | --- |
| 0% (inactive) | 0 | 0 | 100% | 75 | 100 | 100% | 0 | 100 | 0% (inactive) | 0 | 0 | 100% | 0 | 100 | O=C(N1CCCC1)n1ncc(-c2ccccc2)n1 |
| 0% (inactive) | 0 | 0 | 100% | 0 | 100 | 100% | 0 | 100 | 50% (inactive) | 0 | 25 | 100% | 50 | 100 | O=C(N1CCOCC1)n1ncc(-c2cc(F)cc(F)c2)n1 |
| 0% (inactive) | 0 | 0 | 100% | 100 | 100 | 100% | 0 | 100 | 0% (inactive) | 0 | 0 | 0% (inactive) | 0 | 0 | O=C(N1CCCC1)n1ncc(-c2ccc(Oc3ccccc3)cc2)n1 |
| 100% (inactive) | 0 | 0 | 100% (inactive) | 0 | 0 | 100% (inactive) | 0 | 0 | 0% (inactive) | 0 | 0 | 100% (inactive) | 0 | 0 | O=C(N1CCCC1)n1ccnn1 |
| 0% (inactive) | 0 | 0 | 100% | 0 | 100 | 100% | 0 | 100 | 0% (inactive) | 0 | 0 | 100% | 0 | 100 | O=C(N1CCCC1)n1ncc(C(O)(c2ccccc2)c2ccccc2)n1 |
| 0% (inactive) | 0 | 0 | 50% | 0 | 50 | 0% (inactive) | 0 | 0 | 0% (inactive) | 0 | 0 | 100% | 25 | 100 | O=C(N1CCOCC1)n1ncc(-c2ccc(OC(F)(F)F)cc2)n1 |
| 0% (inactive) | 0 | 0 | 75% | 25 | 50 | 50% (inactive) | 0 | 25 | 0% (inactive) | 0 | 0 | 100% | 50 | 100 | O=C(N1CCOCC1)n1ncc(-c2ccccc2)n1 |
| 0% (inactive) | 0 | 0 | 100% | 0 | 100 | 100% (inactive) | 0 | 25 | 0% (inactive) | 0 | 0 | 0% (inactive) | 0 | 0 | COc1ccc2cc(-c3cnn(C(=O)N4CCCC4)n3)ccc2c1 |
| 0% (inactive) | 0 | 0 | 50% (inactive) | 0 | 0 | 0% (inactive) | 0 | 0 | 0% (inactive) | 0 | 0 | 50% (inactive) | 0 | 0 | O=C(N1CCCCC1)n1ccnn1 |
| 0% (inactive) | 0 | 0 | 100% | 100 | 100 | 0% (inactive) | 0 | 0 | 0% (inactive) | 0 | 0 | 0% (inactive) | 0 | 0 | O=C(N1CCCC1)n1ncc(-c2ccc(-c3ccccc3)cc2)n1 |
| 0% (inactive) | 0 | 0 | 50% | 0 | 50 | 0% (inactive) | 0 | 0 | 0% (inactive) | 0 | 0 | 100% | 25 | 100 | O=C(N1CCOCC1)n1ncc(C(O)(c2ccccc2)c2ccccc2)n1 |
